The source of these data is ChEMBL document CHEMBL1629514, “Synthesis, biological activity, and evaluation of the mode of action of novel antitubercular benzofurobenzopyrans substituted on A ring” (Eur J Med Chem, 2010).

Test [1] has as its system Mycobacterium tuberculosis. Briefly: Antimycobacterial activity against Mycobacterium tuberculosis H37Rv after 6 days by Microdilution Resazurin assay. It counts as functional. The note with it: 144 h. In short, it runs like this:
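M. tuberculosis H37Rv grown in 7H9 with 10% ADC enrichment. Two-fold serial dilutions from 500 to 0.9 µg/mL, using DMSO stocks, in 7H9. Incubated at 37 °C for 6 days, then 0.01% resazurin added and incubated a further 24 h. MIC is the lowest concentration preventing the blue-to-pink colour change. DMSO growth controls and isoniazid (1 µg/mL to 1 ng/mL) were included.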
(In general: Dilution methods test growth across graded concentrations, often in twofold steps.)

The nature of test [2]: Selectivity index, ratio of IC50 for african green monkey VERO cells to MIC95 for Mycobacterium tuberculosis H37Rv. It counts as functional. In short, it runs like this:
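VERO cells grown in DMEM with 10% FBS at 37 °C and 5% CO2. Seeded at 2×10^4 cells/mL and allowed to attach for 3 h. Compounds added at 10^-8 to 10^-4 M (DMSO ≤0.4% v/v) and cells counted by hemocytometer after 48 h. IC50 from means of two experiments in duplicate. SI is VERO IC50 divided by the M. tuberculosis MIC95.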

The next test relates to Vero. Briefly: Cytotoxicity against african green monkey Vero cells assessed as cell growth after 48 hrs by hemocytometry. It is filed as cell-based. The note with it: Chlorocebus sabaeus. In short, it runs like this: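 VERO cells grown in DMEM with 10% v/v FBS plus penicillin/streptomycin, 37 °C, humidified 5% CO2. Log-phase cells seeded in 24-well plates and allowed to attach 3 h. Compounds diluted in DMSO (final ≤0.4% v/v) and tested at 10^-8 to 10^-4 M. Cells counted after 48 h. Two experiments in duplicate; mean used to derive IC50.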

Test [3] relates to Mycolicibacterium smegmatis. Briefly: Antimycobacterial activity against Mycobacterium smegmatis mc2155 assessed as inhibition of mycolic acid biosynthesis at 1 to 25 ug/ml after 15 mins. It counts as functional. In short, it runs like this: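 Cell-free assay on cell wall extracts from bacteria washed in phosphate buffer and disrupted at 0.8 kbar, using 500 µg extract protein. Buffer was 100 mM potassium phosphate pH 7.0 with 3 mM MgCl2, 7 mM KHCO3, 7 mM ATP and 0.7 mM CoASH. Compounds (5% v/v DMSO final) preincubated 15 min at 37 °C, then [1-14C]acetate added for 60 min at 37 °C. Reactions saponified and mycolate profiles run on TLC; % inhibition taken against control. Thiolactomycin was the reference, run at two concentrations.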

For test [4], the system named is Mycobacterium tuberculosis. In words: Antimycobacterial activity against Mycobacterium tuberculosis. It is filed as functional.
For test [5], the system named is Mycolicibacterium smegmatis. In words: Antimycobacterial activity against Mycobacterium smegmatis. It counts as functional.

In brackets after ≈: the same amount, converted by molar mass.

As a reminder, the IC50 is the concentration at which inhibition is half-maximal.

In test [1], `CC(=O)c1ccc2oc3ccc4c(c3c2c1)CCC(C)(C)O4` registered an MIC95 of over 340 µM.

Take `CC1(C)C=Cc2c(ccc3oc4c(Cl)cccc4c23)O1`: the “Selectivity Index” value in test [2] was 1.2. The molecule further registered an MIC95 in test [1] of 87.5 µM (≈ 24.9 µg/mL). In addition, in the test with Vero, the IC50 was 100 µM.

Regarding `CC1(C)C=Cc2c(ccc3oc4cc(Br)ccc4c23)O1`, the “Selectivity Index” value in test [2] turned out to be 93.3. This molecule also gave an MIC95 in test [1] of 37.5 µM (≈ 12.3 µg/mL).

With `CC1(C)C=Cc2c(ccc3oc4ccc(Cl)cc4c23)O1`, the “Selectivity Index” value in test [2] amounted to 0.8. Besides, the MIC95 in test [1] worked out at 353 µM (≈ 101 µg/mL). Moreover, the half-maximal inhibitory concentration (IC50) with Vero is 290 µM.

With `CC1(C)C=Cc2c(ccc3oc4cccc(Cl)c4c23)O1`, the “Selectivity Index” value in test [2] is given as 2.3. In test [1], this molecule showed an MIC95 of 43.8 µM (≈ 12.5 µg/mL). Further, the IC50 with Vero turned out to be 100 µM.

With `CC1(C)C=Cc2c(ccc3oc4c(O)cccc4c23)O1`, the “Selectivity Index” value in test [2] is 0.1. The MIC95 in test [1] is 23.5 µM (≈ 6.26 µg/mL). Further, the IC50 in the test with Vero was 3.3 µM.

On to `CC1(C)C=Cc2c(ccc3oc4cc(O)ccc4c23)O1`, for which, in test [2], the “Selectivity Index” value is recorded as 0.4. This molecule registered an MIC95 in test [1] of 23.5 µM (≈ 6.26 µg/mL). Besides, in the test on Vero, the IC50 turned out to be 9.2 µM.

Consider `CC1(C)C=Cc2c(ccc3oc4ccc(O)cc4c23)O1`, for which the “Selectivity Index” value in test [2] was 0.1. The molecule also had an MIC95 in test [1] of 47 µM (≈ 12.5 µg/mL). Moreover, the IC50 in the test with Vero was determined as 5 µM.

Turning to `CC1(C)C=Cc2c(ccc3oc4cccc(O)c4c23)O1`, the “Selectivity Index” value in test [2] is recorded as 0.1. Also, in test [1], the MIC95 stood at 95 µM (≈ 25.3 µg/mL). Further, the IC50 with Vero was 9.1 µM.

Regarding `CC1(C)CCc2c(ccc3oc4ccc(O)cc4c23)O1`, the “Selectivity Index” value in test [2] is on record as 0.4. The same molecule gave an MIC95 in test [1] of 46.5 µM (≈ 12.5 µg/mL). Besides, the IC50 with Vero was 18 µM.

For `COc1cccc2c1oc1ccc3c(c12)C=CC(C)(C)O3`, in test [2], the “Selectivity Index” value is on record as 2.2. Further, the MIC95 in test [1] is 45 µM (≈ 12.6 µg/mL). In the test with Vero, the IC50 was found to be 100 µM. In addition, the “inhibition (INH)” value in test [3] was over 60%.

For `COc1ccc2c(c1)oc1ccc3c(c12)C=CC(C)(C)O3`, in test [2], the “Selectivity Index” value amounted to 1.1. The molecule also yielded an MIC95 in test [1] of 89 µM (≈ 24.9 µg/mL). Besides, the IC50 in the test on Vero is 100 µM. Besides, in test [3], the “inhibition (INH)” value is over 60%.

Turning to `COc1ccc2oc3ccc4c(c3c2c1)C=CC(C)(C)O4`, in test [2], the “Selectivity Index” value was 2.2. In addition, in test [1], the MIC95 turned out to be 45 µM (≈ 12.6 µg/mL). The IC50 in the test with Vero worked out at 100 µM. Further, the “inhibition (INH)” value in test [3] is over 60%.

Consider `COc1cccc2oc3ccc4c(c3c12)C=CC(C)(C)O4`, for which the “Selectivity Index” value in test [2] is given as 6.2. In test [1], this molecule gave an MIC95 of 45 µM (≈ 12.6 µg/mL). The IC50 in the test with Vero came out at 280 µM. The “inhibition (INH)” value in test [3] is over 60%.

Consider `COc1ccc2oc3cc4c(cc3c2c1)OC(C)(C)C=C4`, for which the “Selectivity Index” value in test [2] was 83.2. The molecule further returned an MIC95 in test [1] of 89 µM (≈ 24.9 µg/mL).

With `CC1(C)C=Cc2c(ccc3c2oc2ccc4c(c23)C=CC(C)(C)O4)O1`, in test [1], the MIC95 is over 300 µM.

Molecule `CC1(C)C=Cc2c(ccc3oc4cc(-c5ccc6c(c5)oc5ccc7c(c56)C=CC(C)(C)O7)ccc4c23)O1` gave an MIC95 in test [1] of over 200 µM.

As for `CC1(C)C=Cc2c(ccc3oc4ccncc4c23)O1`, the MIC95 in test [4] came out at 16 µg/mL (≈ 63.7 µM); in test [5] it was 8 µg/mL (≈ 31.8 µM).

In turn, `CC(=O)c1ccc2oc3ccc4c(c3c2c1)C=CC(C)(C)O4` gave an MIC95 in test [1] of over 1710 µM.

Regarding `CC1(C)C=Cc2c(ccc3oc4ccccc4c23)O1`, in test [2], the “Selectivity Index” value was found to be 3.2. The MIC95 in test [1] was 100 µM (≈ 25 µg/mL). Moreover, in the test on Vero, the IC50 is 320 µM.

Turning to `COc1cccc2c1C(=O)c1c(O)c3c(c(O)c1C2=O)C[C@@](O)(C(=O)CO)C[C@@H]3O[C@H]1C[C@H](N)[C@H](O)[C@H](C)O1` [DOXORUBICIN], the IC50 with Vero is 3.6 µM.

In turn, `NNC(=O)c1ccncc1` [ISONIAZID] returned an MIC95 in test [1] of 1.8 µM (≈ 0.247 µg/mL). Besides, the IC50 with Vero is over 100 µM.
